ANO1 activ: mouse TMEM16A channel activation, primary screen; HEK293 TMEM16A/YFP-H148Q/I152L, iodide quench fluorescence; hits give low values; B-score at 10 µM; 0.3% of 340,000 active; Q8BHY3;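 active = fluorescence-ratio B-score plate-corrected deviation score at least 3 library SD below zero, with starting fluorescence score within 5 deviations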;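 also: channel opened by trigger with iodide after compound preincubation; score built on the fluorescence ratio of max minus min over baseline; more negative score means more quench and so TMEM16A activation or potentiation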
MIN6 prolif: inducers of beta-cell replication in MIN6 cells; MIN6 cells proliferation, ATPlite luminescence, 48 h; cells starved in 0.2% serum; 100% = growth in 10% serum; proliferation, % at 10 µM; 0.29% of 330,000 active;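 active = compounds whose signal lies at least 3.5 SD above the mean of all wells on their plate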;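 also: 0% = DMSO-treated cells in low-serum medium and 100% = 10% serum control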
MC4R antag cAMP: antagonists of human melanocortin 4 receptor (MC4R); P32245; MC4R-expressing cells, MTII-stimulated cAMP, LANCE TR-FRET; inhibition, % at 6.5 µM; 0.48% of 360,000 active;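 active = inhibition above its plate's cutoff, the mean of tested wells on that plate plus 3 SD, cut at about 29% in these data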;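 also: 0% = Melanotan II alone and 100% = Melanotan II plus saturating MCL0020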
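Material – human MC4R-expressing U2OS cells · Repeats – no replicates · Detection – TR-FRET with Eu-cAMP and labeled anti-cAMP, 671 nm · Times – compound 30 min, challenge 1 h, detection 1 h · Compound – single nominal compound dose of 6.5 µM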
MC4R ag barr: activates human MC4R beta-arrestin recruitment. U2OS MC4R beta-arrestin complementation, luminescence; percent of melanotan II response, DMSO zero. activation, % at 8.9 µM. 0.98% of 360,000 active. P32245;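 active = activation above a per-plate cutoff, the mean activation of sample wells on that plate plus 3 SD, cut at about 8% in these data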
m5-HT2A agonist: mouse HTR2A agonism via beta-arrestin recruitment; CHO-K1 mHTR2A beta-arrestin complementation, luminescence; percent of 30 µM serotonin response; activation, % at 7.6 µM; 0.66% of 360,000 active; AID 624169;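 active = activation above a run cutoff, the mean activation of all tested compounds plus 3 SD, cut at about 14% in these data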;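 also: 0% = plate median of compound wells and 100% = 30 µM serotonin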
ANO1 block: mouse TMEM16A channel inhibition, primary screen. normalized B-score (activity score, 25-100; higher = stronger inhibition) at 10 µM. Q8BHY3. AID 588511. HEK293 TMEM16A/YFP iodide influx fluorescence, ionomycin. 1.2% of 310,000 active;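 active = ratio plate-corrected score three or more library SD toward inhibition, starting fluorescence score within five deviations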;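 also: score derived from kinetic fluorescence span divided by baseline fluorescence per well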
OPRM1 ag: counter-screen for mouse HTR2A agonists: human mu opioid receptor agonists; shares compounds with m5-HT2A agonist; U2OS OPRM1 beta-arrestin PathHunter, luminescence; DMSO 0%, DAMGO 9.3 µM 100%; activation, % at 9.3 µM; 5.3% of 2,300 active;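 active = mean activation above the mean of DMSO-only wells plus 3 SD, cut at about 0.5% in these data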
Target sequence (P35372 whole entry, looked up): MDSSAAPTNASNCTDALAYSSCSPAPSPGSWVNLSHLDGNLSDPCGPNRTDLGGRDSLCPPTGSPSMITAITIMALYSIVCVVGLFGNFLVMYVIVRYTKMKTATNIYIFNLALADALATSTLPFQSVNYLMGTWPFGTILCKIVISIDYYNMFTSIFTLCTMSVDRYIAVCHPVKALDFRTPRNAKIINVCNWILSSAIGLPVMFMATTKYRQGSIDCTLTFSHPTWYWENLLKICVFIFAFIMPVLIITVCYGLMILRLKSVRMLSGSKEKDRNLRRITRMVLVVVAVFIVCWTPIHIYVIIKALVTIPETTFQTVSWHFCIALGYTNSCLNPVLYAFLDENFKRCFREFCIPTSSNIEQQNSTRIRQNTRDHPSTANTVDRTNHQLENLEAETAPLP
m5-HT2A ag conf: confirmation of mouse HTR2A serotonin receptor agonists | CHO-K1 PathHunter beta-arrestin recruitment, luminescence; DMSO 0%, 30 µM serotonin 100% | shares compounds with m5-HT2A agonist | 19% of 2,300 active | activation, % at 7.6 µM;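 active = mean activation across triplicates above the hit threshold derived in the original primary screen, cut at about 15% in these data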
An asterisk follows results filed as active; i = inactive; . = no result shown. In the library only some 3.4% were active in any assay of this set; here they are far more common.

SMILES	ANO1 activ	MIN6 prolif	MC4R antag cAMP	MC4R ag barr	m5-HT2A agonist	ANO1 block	OPRM1 ag	m5-HT2A ag conf
Cc1ccc(OCc2n[nH]c(=S)n2C2CCCCC2)cc1	i	2	16	5	-1	i	.	.
CCOc1ccc(N2C(=O)CC(NCc3ccc(S(N)(=O)=O)cc3)C2=O)cc1 (centres undefined)	i	-1	0	-1	2	i	.	.
Cc1ccccc1NC(=S)NCc1ccc2c(c1)cc(C)n2C	i	-7	-16	-1	20*	i	-1	1
Cc1csc(SCC(=O)Nc2cc(S(=O)(=O)N(C)C)ccc2C)n1	i	0	14	1	-2	i	.	.
Cc1nnc(SCC(=O)c2ccc([N+](=O)[O-])cc2)s1	i	-5	16	-5	15*	i	0.5*	-2
CCCNCC1C(Oc2ccc(Cl)cc2Cl)C(=O)N1c1cccc(C)c1C (centres undefined)	i	-6	10	3	17*	i	0	8
COc1cc(C)c(S(=O)(=O)NCc2ccc3c(c2)OCO3)cc1C	i	-2	5	2	29*	i	0	0
O=C(N=C1SC2CS(=O)(=O)CC2N1c1cc(Cl)ccc1Cl)C1CCCO1 (centres undefined)	i	0	-1	-2	-2	i	.	.
N=C1/C(=C/c2cccn2-c2ccc([N+](=O)[O-])cc2)C(=O)N=C2SC=CN12	i	0	-18	-2	2	i	.	.
Cc1ccc(NC(=O)CCN2C(=O)c3ccccc3C2=O)cc1	i	-1	1	2	23*	i	0	-3
COc1cc(OC)c(NC(=O)C2CCCO2)cc1Cl (centres undefined)	i	-4	13	2	16*	i	-1	-2
O=C(NCC1CCCO1)NC1CCCCC1 (centres undefined)	i	1	1	-2	17*	i	-1	-4
CN(Cc1ccco1)S(=O)(=O)c1nnc(NC(=O)c2ccccc2Cl)s1	i	1	10	-4	18*	i	-1	-4
CC(=O)Nc1ccc(SC[C@H](CC(C)C)N2CCN(CCc3ccccc3)CCC2=O)cc1	i	-5	5	-1	19*	i	0	17*
Cc1cc(C)c2nc(NNC(=O)c3ccc(S(=O)(=O)N4CC(C)CC(C)C4)cc3)sc2c1 (centres undefined)	i	-7	9	1	62*	i	0	-4
CCOC(=O)N1CCN(C(=O)/C(=C/c2cccs2)NC(=O)c2ccc(OC)c(OC)c2)CC1	i	1	1	-1	-1	i	.	.
CCOC(=O)CN1CCS(=O)(=O)CC1	i	0	3	-3	16*	i	0	2
Cc1ccc(NC(=O)COc2ncnc3ccccc23)cc1S(=O)(=O)N1CCOCC1	i	0	8	1	-1	i	.	.
CC(=O)N1C[C@H]2CON(C)[C@H]2C[C@H]1c1ccccc1Br	.	.	-5	0	18*	.	-1	-4
O=S1(=O)CCC(NC(=S)N2CCCCC2)C1 (centres undefined)	i	0	9	-2	17*	i	-1	-3
Cc1ccc(NS(=O)(=O)c2cc(C(=O)Nc3cccnc3)ccc2C)cc1	i	-2	15	-3	4	i	.	.
CCOc1ccc(N2C(=O)CC(N(CCc3ccc(OC)cc3)C(=O)/C=C/C(=O)O)C2=O)cc1 (centres undefined)	i	0	-1	-2	17*	i	-1	-4
Cc1cccc(N2CCN(C(=O)c3cc4ccccc4oc3=O)CC2)c1C	i	1	1	-1	16*	i	0	-5
CC(C)Cn1c(CCNC(=O)c2ccco2)nc2ccccc21	i	1	19	0	0	i	.	.
NC(=O)c1ccc(NC(=O)c2ccc(CN3CCOCC3)cc2)cc1	i	-3	-3	-1	-2	i	.	.
SMILES	ANO1 activ	MIN6 prolif	MC4R antag cAMP	MC4R ag barr	m5-HT2A agonist	ANO1 block	OPRM1 ag	m5-HT2A ag conf
COc1ccc(NC(=O)c2c(Cl)cnn2C)c(C)c1	i	-3	-4	-1	9	i	.	.
C[C@H](O)[C@@H]1C(=O)N2CCc3c([nH]c4ccccc34)[C@@H]2C[C@@H]1N(C)C(=O)NC1CCCCC1	.	.	9	2	10	.	.	.
O=C(c1ccc(OCc2cn3ccccc3n2)cc1)N1CCN(S(=O)(=O)c2ccccc2F)CC1	i	1	-3	-2	20*	.	0	-2
CCCN(C)C1CN(Cc2cn(Cc3cc(C)cc(C)c3)nn2)S(=O)(=O)C1 (centres undefined)	.	.	.	.	5	.	.	.
CC(=O)Nc1cccc(NC(=O)c2ccccc2OCc2c(C)noc2C)c1	i	2	5	-1	-5	i	.	.
COc1cc(CN2CCN(Cc3c[nH]c4ccccc34)CC2CCO)cc(OC)c1 (centres undefined)	i	0	2	-1	19*	i	-1	5
CC(C)(CNC(=O)c1cc2c(s1)CCCC2)N1CCOCC1	i	-4	-6	-3	-9	i	.	.
C[C@H](NC(=O)c1nc[nH]c1C(=O)N[C@@H](C)C(=O)OC(C)(C)C)C(=O)OCc1ccccc1	i	0	0	3	-2	i	.	.
COc1ccc(S(=O)(=O)N2CCOCC2)cc1C(=O)N(C)CCOc1ccc(Cl)cc1	i	2	-2	-2	11	.	.	.
O=C(c1ccco1)N1CCN(CCCCOc2ccc(F)cc2)CC1	i	0	8	-2	19*	i	-1	63*
CC(C)N1CCC(=NNc2ccc(S(=O)(=O)N3CCOCC3)cc2[N+](=O)[O-])CC1	i	-1	5	-3	0	i	.	.
O=C(Cn1cnc2c(NCc3ccccc3)ncnc21)NCCCc1ccccc1	.	.	-1	-2	0	.	.	.
O=C(NCc1cccs1)C1CC1	i	2	20	0	6	i	.	.

Source: PubChem BioAssay (several laboratories)
